This passage reports ED50, Dose ratio and Selectivity results from ChEMBL document CHEMBL1123039, “N-substituted imidazolines and ethylenediamines and their action on alpha- and beta-adrenergic receptors” (1985).

Experiment [1] concerns Rattus norvegicus. Description: The dose required to increase diastolic blood pressure by 50 mmHg in pithed rats after intravenous administration. The class given is functional. Particulars: Artery. An outline of the steps:
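Pithed rat preparation with the right femoral vein cannulated for iv dosing (1 mL/kg). At least 30 min equilibration preceded drugs. Pressor effect was read as the increase in diastolic blood pressure (mmHg), and heart rate was recorded by a pulse-triggered cardiotachometer. Values are mean ± SEM.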

Experiment [2] relates to Rattus norvegicus. Description: Tested for alpha-2 adrenoceptor-Mediated Pressor Response in Pithed Rats; Dose ratio by subsequent administration of antagonist (yohimbine) intravenously at a dose of 1 mg/kg. The class given is functional. Conditions: route intravenous. The method in brief: (§1)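 Pithed rats; drugs given iv through the cannulated right femoral vein at 1 mL/kg after at least 30 min equilibration. Pressor responses to the agonist were recorded as rises in diastolic blood pressure (mmHg), with and without pretreatment with prazosin (0.1 mg/kg, iv; α1-selective) or yohimbine (1 mg/kg, iv; α2-selective). Shift of the agonist dose-response was expressed as a dose ratio (mean ± SEM).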

The subject of experiment [3] is Rattus norvegicus. Description: Tested for alpha1 adrenoceptor-Mediated Pressor Response in Pithed Rats; Dose ratio subsequent administration of antagonist (Prazosin) intravenously at a dose of 0.1 mg/kg. The class given is functional. Conditions: route intravenous. The method in brief: as §1
For experiment [4], the system named is Adrenergic receptor alpha (Rattus norvegicus). The experiment in a line: The selectivity was evaluated against alpha 1 and alpha 2 adrenoceptors.
Experiment [5] deals with Rattus norvegicus. The experiment in a line: Tested for alpha-1 adrenoceptor-Mediated Pressor response in Pithed Rats; Dose ratio subsequent administration of antagonist (Prazosin) intravenously at a dose of 0.1 mg/kg. Particulars: route intravenous. The class given is functional. The method in brief: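 Pithed rats; drugs given iv via the right femoral vein at 1 mL/kg after at least 30 min equilibration. The pressor response is the rise in diastolic blood pressure (mmHg). Agonist pressor responses were measured after α1-selective blockade with prazosin (0.1 mg/kg, iv), and the dose ratio for the pressor response was derived. Values are mean ± SEM.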

Usually ED50 stands for the dose that gives a 50% effect, or the effect in half of the subjects. Consider `Cl.Oc1ccc(CN2C=NCC2)cc1O`, for which the ED50 in the experiment on Rattus norvegicus [1] came to 0.035 mg/kg. In addition, the Dose ratio with Rattus norvegicus [2] amounted to 2.4; with Rattus norvegicus [3] it was 5.3. The same molecule gave a Selectivity in experiment [4] of 2.2.

Regarding `Cl.Oc1ccc(CCN2C=NCC2)cc1O`, in the experiment on Rattus norvegicus [1], the 50% effective dose (ED50) is 0.024 mg/kg. In addition, the results for the Dose ratio in the experiment with Rattus norvegicus [2] and in the experiment on Rattus norvegicus [3] were 2.1 and 1.3, respectively. In experiment [4], the Selectivity was found to be 0.7.

Molecule `Cl.Cl.NCCNCCc1ccc(O)c(O)c1` displayed an ED50 with Rattus norvegicus [1] of 0.028 mg/kg. Besides, the Dose ratio came to 5.7 in the experiment on Rattus norvegicus [2] and 1.7 in the experiment on Rattus norvegicus [3]. The molecule also had a Selectivity in experiment [4] of 0.3.

The molecule `Oc1ccc(CC2=NCCN2)cc1O` displayed an ED50 with Rattus norvegicus [1] of 0.00035 mg/kg. Further, the Dose ratio in the experiment with Rattus norvegicus [2] worked out at 0.4; in the experiment with Rattus norvegicus [5] it was 0.8. Moreover, in experiment [4], the Selectivity was 2.

The molecule `c1ccc(C2CC2)c(OCC2=NCCN2)c1` [CIRAZOLINE] gave an ED50 with Rattus norvegicus [1] of 0.0006 mg/kg.

`Br.Br.CCN1CCc2nc(N)oc2CC1` displayed an ED50 in the experiment on Rattus norvegicus [1] of 0.026 mg/kg.

Molecule `Cl.Cl.NCCNCc1ccc(O)c(O)c1` came in with an ED50 with Rattus norvegicus [1] of 0.305 mg/kg. Further, the Dose ratio is listed as 4.4 in the experiment on Rattus norvegicus [2] and 5.5 in the experiment on Rattus norvegicus [3]. The Selectivity in experiment [4] is 1.3.
